Reference: ChEMBL document CHEMBL2384906, “Biological activity, design, synthesis and structure activity relationship of some novel derivatives of curcumin containing sulfonamides” (Eur J Med Chem, 2013)
Converted amounts (≈) assume the structure as drawn. The source made the active and inactive calls. The calls are words filed in the database; no cut-off is given here.

What was measured:
Mus musculus = assay: Antiinflammatory activity in mouse assessed as inhibition of carrageenan-induced increase in paw volume at 200 mg/kg administered 1 hr prior to carrageenan challenge measured after 3 hrs relative to control; assay type: functional
Outline: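 Mice were fasted 2 h and placed in groups of five. Controls received saline i.p. Phenylbutazone was given at 100 mg/kg i.p., curcumin at 200 mg/kg i.p., and derivatives at 200 mg/kg. After 1 h, 0.1 mL of 1% carrageenan in saline was injected subplantar into the right hind paw. Paw volume was followed by plethysmometer for 3 h, and % inhibition was calculated as (Vc − Vt)/Vc × 100.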

HCT-116 = assay: Cytotoxicity against human HCT116 cells after 24 hrs by MTT assay; assay type: functional, cell-based
Outline: (§1)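 The MTT assay seeded 5 × 10⁴ cells per well and grew them 24 h in RPMI 1640 with compound at 2.5–200 µM. Medium without cells was the blank and adriamycin the positive control. MTT was added for 4 h at 37 °C, formazan was solubilised, and absorbance was read at 570 nm. IC50 is the concentration that cuts viability 50% against untreated cells.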

QG-56 = assay: Cytotoxicity against human QG56 cells after 24 hrs by MTT assay; assay type: functional, cell-based; outline: as §1
HeLa = assay: Cytotoxicity against human HeLa cells after 24 hrs by MTT assay; assay type: functional, cell-based; outline: as §1
HepG2 = assay: Cytotoxicity against human HepG2 cells after 24 hrs by MTT assay; assay type: functional, cell-based; outline: as §1
Trichoderma viride [1] = assay: Antifungal activity against Trichoderma viride MTCC 1107 after 48 hrs; assay type: functional; details: MTCC 1107, 48 h
Trichoderma viride [2] = assay: Antifungal activity against Trichoderma viride MTCC 1107 assessed as zone of inhibition at 20 uM after 48 hrs by disc diffusion method; assay type: functional; details: MTCC 1107, 48 h, read-out: IZ
Outline: (§2)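 Spores from 4-day potato dextrose agar cultures, suspended in sterile water at 1.5 × 10⁵ CFU/mL. 0.2 mL was spread on potato dextrose agar. 5 mm filter-paper discs soaked with test compound were laid on the lawn. Incubation was 48 h at 28 °C, then the inhibition zone was measured in mm. Fluconazole was the positive control and acetone the negative control.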

Trichoderma viride [3] = assay: Antifungal activity against Trichoderma viride MTCC 1107 assessed as zone of inhibition at 40 uM after 48 hrs by disc diffusion method; assay type: functional; details: MTCC 1107, 48 h, read-out: IZ; outline: as §2
Trichoderma viride [4] = assay: Antifungal activity against Trichoderma viride MTCC 1107 assessed as zone of inhibition at 80 uM after 48 hrs by disc diffusion method; assay type: functional; details: MTCC 1107, 48 h, read-out: IZ; outline: as §2
Curvularia lunata [5] = assay: Antifungal activity against Curvularia lunata MTCC 581 after 48 hrs; assay type: functional; details: MTCC 581, 48 h
Curvularia lunata [6] = assay: Antifungal activity against Curvularia lunata MTCC 581 assessed as zone of inhibition at 20 uM after 48 hrs by disc diffusion method; assay type: functional; details: MTCC 581, 48 h, read-out: IZ; outline: as §2
Curvularia lunata [7] = assay: Antifungal activity against Curvularia lunata MTCC 581 assessed as zone of inhibition at 40 uM after 48 hrs by disc diffusion method; assay type: functional; details: MTCC 581, 48 h, read-out: IZ; outline: as §2
Aspergillus flavus [8] = assay: Antifungal activity against Aspergillus flavus MTCC 1021 after 48 hrs; assay type: functional; details: MTCC 1021, 48 h
Curvularia lunata [9] = assay: Antifungal activity against Curvularia lunata MTCC 581 assessed as zone of inhibition at 80 uM after 48 hrs by disc diffusion method; assay type: functional; details: MTCC 581, 48 h, read-out: IZ; outline: as §2
Aspergillus flavus [10] = assay: Antifungal activity against Aspergillus flavus MTCC 1021 assessed as zone of inhibition at 20 uM after 48 hrs by disc diffusion method; assay type: functional; outline: as §2
Aspergillus flavus [11] = assay: Antifungal activity against Aspergillus flavus MTCC 1021 assessed as zone of inhibition at 40 uM after 48 hrs by disc diffusion method; assay type: functional; details: MTCC 1021, 48 h, read-out: IZ; outline: as §2
Aspergillus flavus [12] = assay: Antifungal activity against Aspergillus flavus MTCC 1021 assessed as zone of inhibition at 80 uM after 48 hrs by disc diffusion method; assay type: functional; details: MTCC 1021, 48 h, read-out: IZ; outline: as §2
Aspergillus niger [13] = assay: Antifungal activity against Aspergillus niger MTCC 1108 after 48 hrs; assay type: functional; details: MTCC 1108, 48 h
Aspergillus niger [14] = assay: Antifungal activity against Aspergillus niger MTCC 1108 assessed as zone of inhibition at 20 uM after 48 hrs by disc diffusion method; assay type: functional; details: MTCC 1108, 48 h, read-out: IZ; outline: as §2
Aspergillus niger [15] = assay: Antifungal activity against Aspergillus niger MTCC 1108 assessed as zone of inhibition at 40 uM after 48 hrs by disc diffusion method; assay type: functional; details: MTCC 1108, 48 h, read-out: IZ; outline: as §2
Aspergillus niger [16] = assay: Antifungal activity against Aspergillus niger MTCC 1108 assessed as zone of inhibition at 80 uM after 48 hrs by disc diffusion method; assay type: functional; details: MTCC 1108, 48 h, read-out: IZ; outline: as §2
Escherichia coli [17] = assay: Antimicrobial activity against Escherichia coli ATCC 35218 after 24 hrs by broth micro serial dilution method; assay type: functional; details: ATCC 35218, 24 h
Outline: (§3)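 This was broth microdilution in autoclaved Mueller-Hinton broth. 150 µL of compound per well was serially diluted […], and 50 µL of test organism was added. Plates were incubated 24 h at 37 °C and optical density was read.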

Escherichia coli [18] = assay: Antimicrobial activity against Escherichia coli ATCC 35218 assessed as diameter of inhibition zone at 20 uM after 24 hrs by Kirby -Baur disc diffusion method; assay type: functional; details: ATCC 35218, 24 h, read-out: DIZ
Outline: (§4)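 Kirby-Bauer disc diffusion was used. Acetone stocks (160 µM) were serially doubled down to 80, 40 and 20 µM. 4 µL of each went onto 5 mm sterile paper discs, which were dried 30 min at 50 °C. Inoculum was 1.5 × 10⁸ CFU/mL diluted to 3 × 10² CFU/mL, and 50 µL was spread on Mueller-Hinton agar. After 24 h at 37 °C the inhibition-zone diameter was measured. Ciprofloxacin served as positive control.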

Escherichia coli [19] = assay: Antimicrobial activity against Escherichia coli ATCC 35218 assessed as diameter of inhibition zone at 40 uM after 24 hrs by Kirby -Baur disc diffusion method; assay type: functional; details: ATCC 35218, 24 h, read-out: DIZ; outline: as §4
Escherichia coli [20] = assay: Antimicrobial activity against Escherichia coli ATCC 35218 assessed as diameter of inhibition zone at 80 uM after 24 hrs by Kirby -Baur disc diffusion method; assay type: functional; details: ATCC 35218, 24 h, read-out: DIZ; outline: as §4
Pseudomonas aeruginosa [21] = assay: Antimicrobial activity against Pseudomonas aeruginosa ATCC 15499 after 24 hrs by broth micro serial dilution method; assay type: functional; details: ATCC 15499, 24 h; outline: as §3
Pseudomonas aeruginosa [22] = assay: Antimicrobial activity against Pseudomonas aeruginosa ATCC 15499 assessed as diameter of inhibition zone at 20 uM after 24 hrs by Kirby -Baur disc diffusion method; assay type: functional; outline: as §4
Pseudomonas aeruginosa [23] = assay: Antimicrobial activity against Pseudomonas aeruginosa ATCC 15499 assessed as diameter of inhibition zone at 40 uM after 24 hrs by Kirby -Baur disc diffusion method; assay type: functional; details: ATCC 15499, 24 h, read-out: DIZ; outline: as §4
Pseudomonas aeruginosa [24] = assay: Antimicrobial activity against Pseudomonas aeruginosa ATCC 15499 assessed as diameter of inhibition zone at 80 uM after 24 hrs by Kirby -Baur disc diffusion method; assay type: functional; details: ATCC 15499, 24 h, read-out: DIZ; outline: as §4
Salmonella typhi [25] = assay: Antimicrobial activity against Salmonella typhi ATCC 23564 after 24 hrs by broth micro serial dilution method; assay type: functional, Salmonella enterica subsp. enterica serovar Typhi; details: Salmonella enterica, ATCC 23564, 24 h
Salmonella typhi [26] = assay: Antimicrobial activity against Salmonella typhi ATCC 23564 assessed as diameter of inhibition zone at 20 uM after 24 hrs by Kirby -Baur disc diffusion method; assay type: functional, Salmonella enterica subsp. enterica serovar Typhi; details: Salmonella enterica, ATCC 23564, 24 h; read-out: DIZ
Salmonella typhi [27] = assay: Antimicrobial activity against Salmonella typhi ATCC 23564 assessed as diameter of inhibition zone at 40 uM after 24 hrs by Kirby -Baur disc diffusion method; assay type: functional, Salmonella enterica subsp. enterica serovar Typhi; details: Salmonella enterica, ATCC 23564, 24 h; read-out: DIZ
Salmonella typhi [28] = assay: Antimicrobial activity against Salmonella typhi ATCC 23564 assessed as diameter of inhibition zone at 80 uM after 24 hrs by Kirby -Baur disc diffusion method; assay type: functional, Salmonella enterica subsp. enterica serovar Typhi; details: Salmonella enterica, ATCC 23564, 24 h; read-out: DIZ
Bacillus cereus [29] = assay: Antimicrobial activity against Bacillus cereus MTCC 7350 after 24 hrs by broth micro serial dilution method; assay type: functional; details: MTCC 7350, 24 h; outline: as §3
Bacillus cereus [30] = assay: Antimicrobial activity against Bacillus cereus MTCC 7350 assessed as diameter of inhibition zone at 20 uM after 24 hrs by Kirby -Baur disc diffusion method; assay type: functional; details: MTCC 7350, 24 h, read-out: DIZ; outline: as §4
Bacillus cereus [31] = assay: Antimicrobial activity against Bacillus cereus MTCC 7350 assessed as diameter of inhibition zone at 40 uM after 24 hrs by Kirby -Baur disc diffusion method; assay type: functional; details: MTCC 7350, 24 h, read-out: DIZ; outline: as §4
Bacillus cereus [32] = assay: Antimicrobial activity against Bacillus cereus MTCC 7350 assessed as diameter of inhibition zone at 80 uM after 24 hrs by Kirby -Baur disc diffusion method; assay type: functional; details: MTCC 7350, 24 h, read-out: DIZ; outline: as §4
Staphylococcus aureus [33] = assay: Antimicrobial activity against Staphylococcus aureus ATCC 11632 after 24 hrs by broth micro serial dilution method; assay type: functional; details: ATCC 11632, 24 h; outline: as §3
Staphylococcus aureus [34] = assay: Antimicrobial activity against Staphylococcus aureus ATCC 11632 assessed as diameter of inhibition zone at 20 uM after 24 hrs by Kirby -Baur disc diffusion method; assay type: functional; details: ATCC 11632, 24 h, read-out: DIZ; outline: as §4
Staphylococcus aureus [35] = assay: Antimicrobial activity against Staphylococcus aureus ATCC 11632 assessed as diameter of inhibition zone at 40 uM after 24 hrs by Kirby -Baur disc diffusion method; assay type: functional; details: ATCC 11632, 24 h, read-out: DIZ; outline: as §4
Staphylococcus aureus [36] = assay: Antimicrobial activity against Staphylococcus aureus ATCC 11632 assessed as diameter of inhibition zone at 80 uM after 24 hrs by Kirby -Baur disc diffusion method; assay type: functional; details: ATCC 11632, 24 h, read-out: DIZ; outline: as §4

COc1ccc(NS(=O)(=O)c2ccc(/N=C(/C=C(O)/C=C/c3ccc(O)c(OC)c3)\C=C\c3ccc(O)c(OC)c3)cc2)nn1
inhibition in vivo at 200 mg/kg (Mus musculus): 35.4% | IC50 (HCT-116): 25 µM | IC50 (QG-56): 25 µM | IC50 (HeLa): 50 µM | IC50 (HepG2): 25 µM | MIC (Trichoderma viride [1]): 20 µM (≈ 12.6 µg/mL) | zone of inhibition at 20 µM (Trichoderma viride [2]): 12 mm | zone of inhibition at 40 µM (Trichoderma viride [3]): 16 mm | zone of inhibition at 80 µM (Trichoderma viride [4]): 19 mm | MIC (Curvularia lunata [5]): 20 µM (≈ 12.6 µg/mL) | zone of inhibition at 20 µM (Curvularia lunata [6]): 12 mm | zone of inhibition at 40 µM (Curvularia lunata [7]): 15 mm | MIC (Aspergillus flavus [8]): > 80 µM | zone of inhibition at 80 µM (Curvularia lunata [9]): 18 mm | inhibition zone (IZ) (Aspergillus flavus [10]): inactive | zone of inhibition at 40 µM (Aspergillus flavus [11]): 9 mm | zone of inhibition at 80 µM (Aspergillus flavus [12]): 10 mm | MIC (Aspergillus niger [13]): 40 µM (≈ 25.2 µg/mL) | zone of inhibition at 20 µM (Aspergillus niger [14]): 10 mm | zone of inhibition at 40 µM (Aspergillus niger [15]): 14 mm | zone of inhibition at 80 µM (Aspergillus niger [16]): 14 mm | MIC (Escherichia coli [17]): 20 µM (≈ 12.6 µg/mL) | zone of inhibition at 20 µM (Escherichia coli [18]): 16 mm | zone of inhibition at 40 µM (Escherichia coli [19]): 18 mm | zone of inhibition at 80 µM (Escherichia coli [20]): 21 mm | MIC (Pseudomonas aeruginosa [21]): 20 µM (≈ 12.6 µg/mL) | diameter of the inhibition zone (DIZ) (Pseudomonas aeruginosa [22]): inactive | zone of inhibition at 40 µM (Pseudomonas aeruginosa [23]): 10 mm | zone of inhibition at 80 µM (Pseudomonas aeruginosa [24]): 14 mm | MIC (Salmonella typhi [25]): 20 µM (≈ 12.6 µg/mL) | zone of inhibition at 20 µM (Salmonella typhi [26]): 13 mm | zone of inhibition at 40 µM (Salmonella typhi [27]): 16 mm | zone of inhibition at 80 µM (Salmonella typhi [28]): 19 mm | MIC (Bacillus cereus [29]): 20 µM (≈ 12.6 µg/mL) | zone of inhibition at 20 µM (Bacillus cereus [30]): 9 mm | zone of inhibition at 40 µM (Bacillus cereus [31]): 11 mm | zone of inhibition at 80 µM (Bacillus cereus [32]): 14 mm | MIC (Staphylococcus aureus [33]): 20 µM (≈ 12.6 µg/mL) | zone of inhibition at 20 µM (Staphylococcus aureus [34]): 9 mm | zone of inhibition at 40 µM (Staphylococcus aureus [35]): 14 mm | zone of inhibition at 80 µM (Staphylococcus aureus [36]): 17 mm
